The values below come from ChEMBL document CHEMBL1145212, “Fluorinated diaryl sulfides as serotonin transporter ligands: synthesis, structure-activity relationship study, and in vivo evaluation of fluorine-18-labeled compounds as PET imaging agents” (J Med Chem, 2005).

Holding throughout (format): cell-based
Experiment [1] addresses Sodium-dependent dopamine transporter (Homo sapiens, UniProt Q01959). As to the kind of experiment: In vitro displacement of [3H]GBR-12935 from human dopamine transporter expressed in HEK293 cells. An outline of the steps:
(§1)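 Competitive binding using cloned human transporters expressed in HEK-293 cells. NET was labelled with [³H]nisoxetine and DAT with [³H]GBR12935, following a previously published procedure.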

The target of experiment [2] is Sodium-dependent serotonin transporter (Homo sapiens, UniProt P31645). Briefly: In vitro displacement of [3H]paroxetine from human serotonin transporter expressed in HEK293 cells.
Experiment [3] concerns the target Sodium-dependent noradrenaline transporter (Homo sapiens, UniProt P23975). Briefly: In vitro displacement of [3H]nisoxetine from human norepinephrine transporter expressed in HEK293 cells. The procedure, abridged:
as §1

Each structure is given as a SMILES string.

Sequence of Sodium-dependent serotonin transporter (P31645 whole entry): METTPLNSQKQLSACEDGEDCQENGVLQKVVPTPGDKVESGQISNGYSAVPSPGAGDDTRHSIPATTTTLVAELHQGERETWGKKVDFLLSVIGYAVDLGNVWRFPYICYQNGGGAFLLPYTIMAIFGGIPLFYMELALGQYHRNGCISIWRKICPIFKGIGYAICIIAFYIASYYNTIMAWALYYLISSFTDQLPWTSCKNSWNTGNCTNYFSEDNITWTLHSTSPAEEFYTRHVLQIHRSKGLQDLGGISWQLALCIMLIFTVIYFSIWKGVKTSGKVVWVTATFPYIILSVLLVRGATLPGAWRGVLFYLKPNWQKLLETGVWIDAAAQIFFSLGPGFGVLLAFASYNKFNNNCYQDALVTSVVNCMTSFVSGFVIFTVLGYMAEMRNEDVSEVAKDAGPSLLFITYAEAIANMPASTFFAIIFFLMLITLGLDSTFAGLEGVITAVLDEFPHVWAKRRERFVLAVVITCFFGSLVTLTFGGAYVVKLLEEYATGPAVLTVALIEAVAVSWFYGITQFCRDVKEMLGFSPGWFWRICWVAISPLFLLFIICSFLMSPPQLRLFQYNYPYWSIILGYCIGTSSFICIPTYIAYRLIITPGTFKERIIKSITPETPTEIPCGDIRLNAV
Sequence of Sodium-dependent noradrenaline transporter (P23975 whole entry): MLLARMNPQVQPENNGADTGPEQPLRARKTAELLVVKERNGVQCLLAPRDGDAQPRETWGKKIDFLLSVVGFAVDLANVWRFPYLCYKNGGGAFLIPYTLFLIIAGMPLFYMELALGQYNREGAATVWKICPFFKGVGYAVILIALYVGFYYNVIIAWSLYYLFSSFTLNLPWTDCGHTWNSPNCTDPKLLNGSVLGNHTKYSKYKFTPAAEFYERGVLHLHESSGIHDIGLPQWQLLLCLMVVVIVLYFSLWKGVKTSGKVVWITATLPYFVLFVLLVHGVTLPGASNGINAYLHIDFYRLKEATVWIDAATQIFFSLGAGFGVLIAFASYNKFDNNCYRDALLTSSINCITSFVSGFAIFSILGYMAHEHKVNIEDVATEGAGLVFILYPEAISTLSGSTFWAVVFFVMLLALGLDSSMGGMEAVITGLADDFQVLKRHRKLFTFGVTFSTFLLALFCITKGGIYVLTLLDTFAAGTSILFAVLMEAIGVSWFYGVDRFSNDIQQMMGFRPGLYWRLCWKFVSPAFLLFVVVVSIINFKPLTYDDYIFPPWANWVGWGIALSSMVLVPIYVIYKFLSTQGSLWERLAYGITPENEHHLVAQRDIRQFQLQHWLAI
Sequence of Sodium-dependent dopamine transporter (Q01959 whole entry): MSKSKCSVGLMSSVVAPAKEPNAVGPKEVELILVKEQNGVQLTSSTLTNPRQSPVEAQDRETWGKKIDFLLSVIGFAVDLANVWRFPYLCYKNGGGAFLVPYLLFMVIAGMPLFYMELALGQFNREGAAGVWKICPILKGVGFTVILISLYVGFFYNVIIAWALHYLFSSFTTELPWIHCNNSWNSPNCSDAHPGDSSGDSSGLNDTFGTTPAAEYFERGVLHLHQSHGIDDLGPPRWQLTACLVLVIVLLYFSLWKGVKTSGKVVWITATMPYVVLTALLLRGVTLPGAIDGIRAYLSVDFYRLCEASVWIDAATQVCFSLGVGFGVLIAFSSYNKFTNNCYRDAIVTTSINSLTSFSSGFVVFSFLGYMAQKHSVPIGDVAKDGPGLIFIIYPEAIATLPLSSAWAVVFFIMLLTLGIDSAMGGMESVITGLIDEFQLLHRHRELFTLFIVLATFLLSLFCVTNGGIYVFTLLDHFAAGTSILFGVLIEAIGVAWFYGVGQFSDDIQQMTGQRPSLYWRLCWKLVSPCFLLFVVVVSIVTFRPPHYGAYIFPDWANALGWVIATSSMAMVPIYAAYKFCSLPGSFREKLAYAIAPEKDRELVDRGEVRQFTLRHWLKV

For `Cc1ccc(Sc2ccccc2CNCCCF)c(N)c1`, the values for the Ki in experiment [1], in experiment [2] and in experiment [3] were more than 10 µM, 0.518 µM and 4.33 µM, respectively.
